Data: ChEMBL document CHEMBL3045582, “Chemical synthesis, in vitro acetohydroxyacid synthase (AHAS) inhibition, herbicidal activity, and computational studies of isatin derivatives” (2011)

Legend:
[1] = tested on: Brassica rapa subsp. oleifera; assay: Inhibition of Brassica rapa subsp. oleifera root growth at 10 mg/L; format: functional
[2] = tested on: Brassica rapa subsp. oleifera; assay: Inhibition of Brassica rapa subsp. oleifera at 100 mg/L; format: functional
Outline: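 Rape (Brassica campestris L.) root growth assay, per the group's earlier published method; compound tested at 100 mg L-1; read-out is root length inhibition (%); monosulfuron used as reference herbicide.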

[3] = target: T1, Acetolactate synthase, chloroplastic (Arabidopsis thaliana) (UniProt P17597); assay: Inhibition of Arabidopsis thaliana AHAS at 100 mg/L colorimetric assay
T1 sequence (whole entry): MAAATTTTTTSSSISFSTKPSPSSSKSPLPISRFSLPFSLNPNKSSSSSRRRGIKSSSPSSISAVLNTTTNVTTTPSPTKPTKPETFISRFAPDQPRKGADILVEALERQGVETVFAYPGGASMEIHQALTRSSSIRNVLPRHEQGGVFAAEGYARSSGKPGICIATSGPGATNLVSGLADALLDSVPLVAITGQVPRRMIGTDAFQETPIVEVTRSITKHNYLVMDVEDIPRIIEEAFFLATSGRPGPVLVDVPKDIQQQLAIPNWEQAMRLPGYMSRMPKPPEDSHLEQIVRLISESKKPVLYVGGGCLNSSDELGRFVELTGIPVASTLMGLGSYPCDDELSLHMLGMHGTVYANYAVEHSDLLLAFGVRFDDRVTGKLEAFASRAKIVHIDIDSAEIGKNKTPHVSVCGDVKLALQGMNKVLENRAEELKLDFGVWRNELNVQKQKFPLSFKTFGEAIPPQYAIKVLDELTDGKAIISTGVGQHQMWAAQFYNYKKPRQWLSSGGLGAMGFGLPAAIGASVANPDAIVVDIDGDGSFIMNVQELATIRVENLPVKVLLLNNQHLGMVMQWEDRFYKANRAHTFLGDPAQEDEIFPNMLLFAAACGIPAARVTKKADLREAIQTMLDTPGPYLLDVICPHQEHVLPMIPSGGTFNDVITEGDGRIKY
Outline: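 Expressed and purified A. thaliana AHAS tested at a single concentration of 100 mg L-1. Enzyme activity was read by a colorimetric method described earlier, and the result is given as percent inhibition of AtAHAS activity.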

| SMILES | inhibition at 10 µg/mL [1] [%] | inhibition at 100 µg/mL [2] [%] | inhibition [3] [%] |
| --- | --- | --- | --- |
| O=C(N/N=C1\C(=O)N(Cc2cccc(F)c2)c2ccccc21)c1ccccc1 | 0 | 40 | 95 |
| CN1C(=O)C(=O)c2ccccc21 | 7 | 24 | 50 |
| Cc1ccnc(NC(=O)NS(=O)(=O)c2ccccc2C(=O)O)n1 [MONOSULFURON] | 64 | 78 | 90 |
| Cc1ccccc1CN1C(=O)/C(=N\NC(=O)c2ccccc2)c2ccccc21 | 0 | 0 | 50 |
| O=C1Nc2c(I)cccc2/C1=N/NC(=O)c1ccccc1O | 0 | 25 | 95 |
| O=C(N/N=C1\C(=O)N(Cc2ccc(Cl)cc2Cl)c2ccccc21)c1ccccc1 | 0 | 6 | 50 |
| Cc1cc(C)n(CC(=O)N/N=C2\C(=O)Nc3ccccc32)n1 | 0 | 27 | 35 |
| Cc1cc(Cl)cc2c1NC(=O)C2=O | 10 | 65 | 65 |
| O=C1Nc2c(I)cccc2/C1=N/NC(=O)c1cccc(F)c1 | 51 | 81 | 75 |
| O=C1Nc2ccccc2/C1=N/Nc1ncccc1Cl | 0 | 19 | 70 |
| O=C1Nc2ccc(C(F)(F)F)cc2C1=O | 27 | 93 | 60 |
| O=C1Nc2ccc([N+](=O)[O-])cc2C1=O [5-NITROISATIN] | 7 | 82 | 60 |
| O=C1Nc2ccccc2C1=O [ISATIN] | 24 | 52 | 70 |
| COc1ccc2c(c1)C(=O)C(=O)N2 [5-METHOXYISATIN] | 20 | 30 | 60 |
| CN1C(=O)C(=O)c2cc([N+](=O)[O-])ccc21 | 2 | 33 | 25 |
| CN1C(=O)C(=O)c2cc(Cl)ccc21 | 20 | 53 | 60 |
| O=C1Nc2c(Br)cccc2/C1=N/NC(=O)c1cccc(F)c1 | 0 | 16 | 60 |

| SMILES | inhibition at 10 µg/mL [1] [%] | inhibition at 100 µg/mL [2] [%] | inhibition [3] [%] |
| --- | --- | --- | --- |
| O=C1Nc2ccc(S(=O)(=O)O)cc2C1=O | 4 | 18 | 10 |
| CN1C(=O)C(=O)c2cccc(Cl)c21 | 31 | 59 | 80 |
| O=C1Nc2c(Br)cccc2/C1=N/NC(=O)c1ccccc1F | 14 | 39 | 95 |
| O=C1Nc2ccc(I)cc2C1=O [5-IODOISATIN] | 31 | 92 | 70 |
| O=C1Nc2ccc(Cl)cc2C1=O | 28 | 95 | 55 |
| O=C1Nc2c(Cl)cccc2C1=O | 51 | 83 | 70 |
| N#Cc1ccc(CN2C(=O)/C(=N\NC(=O)c3ccccc3)c3ccccc32)cc1 | 2 | 48 | 20 |
| CN1C(=O)C(=O)c2cc(I)ccc21 | 13 | 27 | 60 |
| Cc1nc(C)c(C(=O)N/N=C2\C(=O)Nc3ccccc32)s1 | 0 | 21 | 30 |
| CN1C(=O)C(=O)c2cc(F)ccc21 | 19 | 59 | 60 |
| Cc1ccc2c(c1)C(=O)C(=O)N2 | 13 | 80 | 50 |
| O=C1Nc2ccccc2/C1=N/O | 0 | 55 | 45 |
| Cc1ccc2c(c1)C(=O)C(=O)N2C | 14 | 26 | 75 |
| CC(C)(C)c1ccc(CN2C(=O)/C(=N\NC(=O)c3ccccc3)c3ccccc32)cc1 | 0 | 15 | 60 |
| O=C(N/N=C1\C(=O)N(Cc2ccc(F)cc2)c2ccccc21)c1ccccc1 | 0 | 15 | 80 |
| O=C1Nc2ccc(F)cc2C1=O [5-FLUOROISATIN] | 52 | 88 | 65 |
